This note sets out measurements from ChEMBL document CHEMBL1136653, “Discovery of a potent and selective agonist of the prostaglandin EP4 receptor” (Bioorg Med Chem Lett, 2003).

SMILES strings stand for the structures.

In series [1] the target is Prostaglandin E2 receptor EP2 subtype (Homo sapiens, UniProt P43116). Put plainly: Binding affinity towards EP2 receptor expressed in HEK293 ebna cells recombinantly expressing the corresponding human prostanoid cDNAs. In kind it is cell-based. A digest of the protocol:
(§1)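 Competition binding used membrane preparations, not intact cells, from HEK293ebna cells expressing each recombinant human prostanoid receptor cDNA.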

The target of series [2] is Prostacyclin receptor (Homo sapiens, UniProt P43119). The series is described as follows: Binding affinity towards IP receptor expressed in HEK293 ebna cells recombinantly expressing the corresponding human prostanoid cDNAs. In kind it is cell-based. A digest of the protocol:
as §1

Series [3] deals with T1, Prostaglandin E2 receptor EP1 subtype (Homo sapiens, UniProt P34995).
T1 sequence (P34995 whole entry): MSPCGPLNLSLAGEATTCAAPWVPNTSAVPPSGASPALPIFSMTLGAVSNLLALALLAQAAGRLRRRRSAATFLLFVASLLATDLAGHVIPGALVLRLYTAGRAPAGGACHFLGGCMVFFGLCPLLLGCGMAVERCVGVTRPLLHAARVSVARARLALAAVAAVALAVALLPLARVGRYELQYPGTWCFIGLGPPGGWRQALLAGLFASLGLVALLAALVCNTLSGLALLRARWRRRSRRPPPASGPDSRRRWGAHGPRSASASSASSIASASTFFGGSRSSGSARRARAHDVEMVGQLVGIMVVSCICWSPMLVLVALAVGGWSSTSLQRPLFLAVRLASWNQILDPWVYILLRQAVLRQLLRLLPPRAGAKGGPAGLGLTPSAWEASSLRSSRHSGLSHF
The series is described as follows: Binding affinity towards EP1 receptor expressed in HEK293 ebna cells recombinantly expressing the corresponding human prostanoid cDNAs. The class given is cell-based. A digest of the protocol: as §1

Series [4] concerns the target T2, Prostaglandin E2 receptor EP4 subtype (Homo sapiens, UniProt P35408). Put plainly: Inhibitory activity against human EP4 receptor expressed in HEK293 ebna cells. The class given is cell-based.
In series [5] the target is T3, Prostaglandin E2 receptor EP3 subtype (Homo sapiens, UniProt P43115).
T3 sequence (P43115 whole entry): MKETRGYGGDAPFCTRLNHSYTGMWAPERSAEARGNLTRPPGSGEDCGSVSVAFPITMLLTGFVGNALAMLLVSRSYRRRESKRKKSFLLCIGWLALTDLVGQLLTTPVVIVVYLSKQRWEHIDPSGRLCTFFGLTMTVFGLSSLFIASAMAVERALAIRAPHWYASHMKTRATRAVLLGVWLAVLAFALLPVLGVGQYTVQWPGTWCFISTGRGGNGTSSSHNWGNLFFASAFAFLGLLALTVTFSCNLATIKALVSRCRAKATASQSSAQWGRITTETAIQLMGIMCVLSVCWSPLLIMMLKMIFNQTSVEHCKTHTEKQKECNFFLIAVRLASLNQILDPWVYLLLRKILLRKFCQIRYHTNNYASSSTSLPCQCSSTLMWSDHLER
The series is described as follows: Binding affinity towards EP3 receptor expressed in HEK293 ebna cells recombinantly expressing the corresponding human prostanoid cDNAs. In kind it is cell-based. A digest of the protocol: as §1

For series [6], the target named is T4, Prostaglandin D2 receptor (Homo sapiens, UniProt Q13258).
T4 sequence (Q13258 whole entry): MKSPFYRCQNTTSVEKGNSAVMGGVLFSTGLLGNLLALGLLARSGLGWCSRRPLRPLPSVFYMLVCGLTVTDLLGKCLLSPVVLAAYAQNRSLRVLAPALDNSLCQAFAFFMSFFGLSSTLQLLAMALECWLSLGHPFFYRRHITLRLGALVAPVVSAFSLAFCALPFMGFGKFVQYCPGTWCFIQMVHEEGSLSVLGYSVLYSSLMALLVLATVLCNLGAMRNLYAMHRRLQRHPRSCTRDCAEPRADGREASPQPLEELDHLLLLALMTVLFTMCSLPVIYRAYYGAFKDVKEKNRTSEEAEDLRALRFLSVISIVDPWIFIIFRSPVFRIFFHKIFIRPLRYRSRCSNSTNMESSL
The series is described as follows: Binding affinity towards DP receptor expressed in HEK293 ebna cells recombinantly expressing the corresponding human prostanoid cDNAs. The class given is cell-based. The gist of the method: as §1

The target in series [7] is T5, Thromboxane A2 receptor (Homo sapiens, UniProt P21731).
T5 sequence (P21731 whole entry): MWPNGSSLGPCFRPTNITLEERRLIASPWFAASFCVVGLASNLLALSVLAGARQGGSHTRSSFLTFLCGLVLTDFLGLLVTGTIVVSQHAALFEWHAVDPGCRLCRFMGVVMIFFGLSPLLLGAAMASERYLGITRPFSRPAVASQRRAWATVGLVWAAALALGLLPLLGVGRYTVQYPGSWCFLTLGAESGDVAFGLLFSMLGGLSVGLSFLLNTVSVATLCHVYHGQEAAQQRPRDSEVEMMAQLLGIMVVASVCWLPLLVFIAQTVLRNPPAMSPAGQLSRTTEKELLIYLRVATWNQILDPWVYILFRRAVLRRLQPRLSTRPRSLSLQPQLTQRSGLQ
The series is described as follows: Binding affinity towards TP receptor expressed in HEK293 ebna cells recombinantly expressing the corresponding human prostanoid cDNAs. In kind it is cell-based. The gist of the method: as §1

Series [8] concerns the target Prostaglandin F2-alpha receptor (Homo sapiens, UniProt P43088). The series is described as follows: Binding affinity towards FP receptor expressed in HEK293 ebna cells recombinantly expressing the corresponding human prostanoid cDNAs. The class given is cell-based. The gist of the method:
as §1

Series [9] concerns the target T2, Prostaglandin E2 receptor EP4 subtype. The series is described as follows: EP4 agonist potency utilizing a stable clone of pSV40-EP4 transfected into HEK293 cells expressing EP4 receptor. The class given is functional, cell-based. The gist of the method: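 A HEK293 stable clone carried pSV40-EP4 at about 50 fmol/mg receptor. Whole-cell cAMP assay: 1×10⁵ cells per sample were suspended in 0.2 mL HBSS with 2 mM IBMX. Compound or PGE₂ was given in DMSO at a constant final 1.8% (v/v). Incubation ran 10 min at 37 °C and was stopped by 3 min in boiling water. cAMP was read by [¹²⁵I]cAMP scintillation proximity assay.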

For series [10] the target is unchanged. The series is described as follows: Binding affinity towards EP4 receptor expressed in HEK293 ebna cells recombinantly expressing the corresponding human prostanoid cDNAs. In kind it is cell-based.
The nature of series [11]: Half-life after intravenous dose in rat. As to conditions: in vivo. The class given is ADME, organism-based.

T2 sequence (P35408 whole entry): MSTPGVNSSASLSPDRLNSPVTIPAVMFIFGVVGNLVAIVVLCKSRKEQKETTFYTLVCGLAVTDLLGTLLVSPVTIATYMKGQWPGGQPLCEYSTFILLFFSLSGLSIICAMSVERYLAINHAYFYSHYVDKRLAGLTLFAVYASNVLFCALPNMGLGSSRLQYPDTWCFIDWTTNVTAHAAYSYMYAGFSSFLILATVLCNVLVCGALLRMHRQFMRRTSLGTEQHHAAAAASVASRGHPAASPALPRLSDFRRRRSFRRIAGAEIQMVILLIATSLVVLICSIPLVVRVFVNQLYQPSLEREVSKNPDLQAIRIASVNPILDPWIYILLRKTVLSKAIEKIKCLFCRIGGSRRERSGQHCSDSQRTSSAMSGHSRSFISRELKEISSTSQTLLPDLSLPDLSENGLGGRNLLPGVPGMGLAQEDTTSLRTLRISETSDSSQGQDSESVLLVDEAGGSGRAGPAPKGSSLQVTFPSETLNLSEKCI
Chain of Prostaglandin E2 receptor EP2 subtype (P43116 whole entry): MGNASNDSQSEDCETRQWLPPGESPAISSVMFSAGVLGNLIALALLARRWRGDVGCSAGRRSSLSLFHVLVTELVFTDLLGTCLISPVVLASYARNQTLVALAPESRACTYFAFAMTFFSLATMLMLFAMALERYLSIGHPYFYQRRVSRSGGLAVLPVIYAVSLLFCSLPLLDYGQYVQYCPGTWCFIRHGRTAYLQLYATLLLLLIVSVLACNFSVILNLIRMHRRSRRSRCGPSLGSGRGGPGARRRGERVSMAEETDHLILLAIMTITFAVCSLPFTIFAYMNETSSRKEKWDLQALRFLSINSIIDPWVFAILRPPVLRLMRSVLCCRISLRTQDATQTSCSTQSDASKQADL
Chain of Prostaglandin F2-alpha receptor (P43088 whole entry): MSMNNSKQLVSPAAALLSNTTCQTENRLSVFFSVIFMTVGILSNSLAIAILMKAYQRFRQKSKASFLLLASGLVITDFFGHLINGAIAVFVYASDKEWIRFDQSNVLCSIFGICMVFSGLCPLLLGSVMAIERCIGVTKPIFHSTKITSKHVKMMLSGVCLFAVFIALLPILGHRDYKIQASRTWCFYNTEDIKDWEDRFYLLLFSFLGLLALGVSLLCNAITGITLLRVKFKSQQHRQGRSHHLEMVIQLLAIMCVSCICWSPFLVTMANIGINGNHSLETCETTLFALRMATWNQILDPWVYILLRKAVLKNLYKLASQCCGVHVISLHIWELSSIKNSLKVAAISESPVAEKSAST
Chain of Prostacyclin receptor (P43119 whole entry): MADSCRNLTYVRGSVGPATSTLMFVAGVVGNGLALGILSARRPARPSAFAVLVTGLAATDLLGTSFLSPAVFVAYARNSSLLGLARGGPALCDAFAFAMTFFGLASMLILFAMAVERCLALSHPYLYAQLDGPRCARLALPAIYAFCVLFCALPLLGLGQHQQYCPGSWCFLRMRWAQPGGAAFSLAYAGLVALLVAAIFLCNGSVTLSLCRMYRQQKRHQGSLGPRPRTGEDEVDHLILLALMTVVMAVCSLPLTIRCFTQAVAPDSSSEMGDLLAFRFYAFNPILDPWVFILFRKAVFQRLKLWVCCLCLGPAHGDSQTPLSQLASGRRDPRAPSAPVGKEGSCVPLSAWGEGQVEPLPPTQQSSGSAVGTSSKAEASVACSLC

A word on the Ki: it is a dissociation constant, usually derived from enzyme kinetics or from competition with a known ligand. As usually defined, the IC50 is the concentration that inhibits the measured activity by half. The low end stands for higher potency, the high end for lower potency. As a reminder, the EC50 is the concentration that produces a half-maximal response. The low end stands for a more potent agent, the high end for a less potent agent. In the case of `O=C1CC[C@H](/C=C/[C@@H](O)Cc2ccccc2)N1CCCCCCc1nnn[nH]1`, the Ki in [1], in series [2], in series [3], in series [5], in series [6] and in [7] was greater than 13 µM in each case. The Ki in series [8] was greater than 13 µM; in series [10], 0.0012 µM. Further, the IC50 in [4] turned out to be 0.0014 µM. The same compound yielded a half-maximal effective concentration (EC50) in series [9] of 0.0025 µM.

For orientation: half-life means the time in which the quantity being followed falls by half. A lower half-life goes with fast loss. In the case of `O=C(O)CCCCCCN1C(=O)CC[C@@H]1/C=C/C(O)Cc1ccccc1` (stereo partly drawn), the Ki in [1], in series [2], in series [3], in series [5], in series [6] and in [7] was greater than 13 µM each time. For the same compound, the inhibition constant Ki in [8] was greater than 13 µM. This compound showed a half-life in series [11] of less than 20 min.
